# Screening results: PubChem, The Scripps Research Institute Molecular Screening Center
# NPY-Y2 PAM-ag: NPY-Y2 potentiators or agonists, primary screen, cell-based; Neuropeptide Y receptor type 2 (Homo sapiens), P49146; cells expressing NPY-Y2, potentiator/agonist read-out; activation, % at 3.6 µM; 0.45% of 220,000 active; in the data active means activation above about 27%;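 further: cells stimulated with NPY near EC25 plus isoproterenol at EC100; 0% = vehicle plus submaximal agonist and 100% = vehicle plus saturating agonist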
# NPY1 pot ag: NPY-Y1 receptor potentiators or agonists, primary screen, cell-based | AID 1304, 2008 | activation, % at 3.6 µM | 0.37% of 220,000 active | NPY-Y1 expressing cells, potentiator/agonist activation; in the data active means activation above about 33%, passing the limit was not always enough;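 further: cells stimulated with NPY at EC10 then isoproterenol at EC100; 0% = low agonist plus stimulus and 100% = saturating agonist plus stimulus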
# Target sequence (P25929 whole entry, looked up): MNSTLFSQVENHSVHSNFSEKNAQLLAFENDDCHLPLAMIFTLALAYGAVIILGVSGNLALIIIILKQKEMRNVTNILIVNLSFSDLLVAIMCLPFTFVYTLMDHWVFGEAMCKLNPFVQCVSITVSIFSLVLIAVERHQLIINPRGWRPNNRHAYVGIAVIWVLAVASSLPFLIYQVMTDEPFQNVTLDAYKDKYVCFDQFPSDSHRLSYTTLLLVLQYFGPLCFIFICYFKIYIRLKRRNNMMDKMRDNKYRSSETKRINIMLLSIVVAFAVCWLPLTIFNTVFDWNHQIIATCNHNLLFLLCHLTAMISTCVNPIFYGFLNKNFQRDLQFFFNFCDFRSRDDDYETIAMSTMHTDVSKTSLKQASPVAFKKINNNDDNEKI
# NPY-Y2 antag: NPY-Y2 receptor antagonists, primary screen, cell-based | AID 793, 2007 | 0.99% of 140,000 active | inhibition, % at 2.7 µM | NPY-Y2 expressing cells, antagonist mode; in the data active means inhibition above about 17%;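 further: 0% = vehicle with agonist challenge and 100% = reference antagonist with challenge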
# NPY-Y1 antag: NPY-Y1 receptor antagonists, primary screen, cell-based; Neuropeptide Y receptor type 1 (Homo sapiens), P25929; HEK293-CNG Y1 cells, membrane potential fluorescence; NPY at EC95, then isoproterenol; inhibition, % at 3.6 µM; 1% of 200,000 active; AID 1040, 2008;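 active means inhibition above the campaign mean inhibition of all tested compounds plus 3 SD, cut at about 20% in these data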;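 further: 0% = DMSO wells given NPY plus isoproterenol and 100% = isoproterenol alone without NPY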
#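 Assay system: HEK293 cells with Y1 receptor plus CNG channel | Probe or stimulus: NPY (25 nM), isoproterenol (1 µM), Ro 20-1724 (25 µM) | Timing: Compound incubation 1 h at room temperature, readout 45 min post-stimulation | Measured by: Membrane-potential fluorescent dye readout | Benchmarks: High control isoproterenol alone, low control NPY with isoproterenol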
# NPY-Y1 confirm: NPY-Y1 potentiators or agonists, confirmation, cell-based; shares compounds with NPY1 pot ag; cell-based NPY-Y1 potentiator/agonist assay; activation, % at 3.6 µM; 20% of 280 active; AID 1546, 2009; in the data active means activation above about 45%;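 further: cells challenged with NPY at its EC10 plus isoproterenol stimulus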
# NPY-Y2 counter: NPY-Y2 potentiators or agonists, counter-screen for NPY-Y1 potentiator project, cell-based, fluorescence | shares compounds with NPY1 pot ag | HEK293-CNG cells, membrane-potential fluorescence (FLIPR), 1536-well | activation, % at 3.6 µM | 20% of 280 active; in the data active means activation above about 33%
# NPY-Y1 agonist: NPY-Y1 direct agonists without NPY, confirmation, counter-screen for NPY-Y1 potentiator project, cell-based, fluorescence. shares compounds with NPY1 pot ag. HEK293 Y1-CNGC, membrane potential fluorescence, agonist mode. activation, % at 3.6 µM. 50% of 280 active. AID 1697, 2009;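 active means percent activation above the mean of DMSO-only control wells plus 3 SD of those wells, cut at about 18% in these data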;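 further: cells challenged with isoproterenol plus Ro 20-1724 with no NPY in test wells; Y1 agonism lowers isoproterenol-driven cAMP and reduces probe fluorescence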
# NPY-Y2 ag: NPY-Y2 direct agonists without NPY, counter-screen for NPY-Y1 potentiator project, cell-based, fluorescence; shares compounds with NPY1 pot ag; HEK293 Y2-CNGC, membrane potential fluorescence, agonist mode; activation, % at 3.6 µM; 67% of 280 active; AID 1698, 2009;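 active means activation above the solvent-only control wells' mean plus 3 SD, cut at about 11% in these data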;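 further: 0% = DMSO with isoproterenol and 100% = 40 nM NPY maximal response; agonism lowers cAMP so well fluorescence drops in active wells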
# CNGC inh 2: CNGC cAMP sensor activity inhibitors, counter-screen for NPY-Y1 potentiator/agonist project, cell-based, HEK293-CNG parental, membrane potential fluorescence, Y1 set | shares compounds with NPY1 pot ag | isoproterenol cAMP | inhibition, % at 3.6 µM | 42% of 280 active;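 active means inhibition above the mean of stimulated solvent-only control wells plus 3 SD, cut at about 22% in these data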;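 further: 0% = isoproterenol-stimulated DMSO wells and 100% = unstimulated DMSO wells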
# Numbers without * were called inactive; · = not tested or not shown. Hits are enriched below; roughly 1.8% of the tested compounds scored in any of these assays.
SMILES,NPY-Y2 PAM-ag,NPY1 pot ag,NPY-Y2 antag,NPY-Y1 antag,NPY-Y1 confirm,NPY-Y2 counter,NPY-Y1 agonist,NPY-Y2 ag,CNGC inh 2
Cc1cc(C(=O)CN2C(=O)c3cccc(N)c3C2=O)c(C)n1Cc1cccs1,1,-15,3,-2,·,·,·,·,·
O=C(CSc1nc2cc(C(F)(F)F)ccc2n1Cc1ccccc1)NC1CCS(=O)(=O)C1 (stereo not given),32,48*,2,-10,91*,63*,78*,53*,72*
O=C(NCCC1=CCCCC1)C(=O)NCC(c1ccco1)N1CCN(c2ccccc2F)CC1 (stereo not given),7,15,1,-3,·,·,·,·,·
C=CCn1c(SCC(=O)NC2CCCc3ccccc32)nnc1-c1ccncc1 (stereo not given),-7,13,1,3,·,·,·,·,·
CC(C)(C)c1ccc(Oc2ccc(N)cn2)cc1,39,49*,·,·,41,40*,20*,40*,34*
O=C(Cc1cccc(C(F)(F)F)c1)NCC(c1ccco1)N1CCCCC1 (stereo not given),7,-1,·,2,·,·,·,·,·
CCOc1ccc(OCCSc2nnnn2-c2ccccc2)cc1,-24,-27,7,9,·,·,·,·,·
OC(COc1cccc2ccccc12)CN1CCN(c2ccccc2)CC1 (stereo not given),-10,54*,·,·,2,6,29*,17*,-22
CC(NC(=O)c1ccc(OC2CCN(S(=O)(=O)N(C)C)CC2)cc1)C1CC1 (stereo not given),-16,-10,·,2,·,·,·,·,·
O=C(NNC(=O)C1CC=CCC1C(=O)O)c1ccc(Cl)cc1 (stereo not given),-1,-4,·,0,·,·,·,·,·
COc1ccc2cc(C3(C)NC(=O)NC3=O)ccc2c1 (stereo not given),8,68*,-1,-7,0,-5,-6,-3,-8
CC(C)(C)OC(=O)COc1cc(O)c2c(=O)cc(-c3ccccc3)oc2c1,1,9,16,0,·,·,·,·,·
Cc1[nH]c2ccccc2c1C(=O)CN1C(=O)NC(C)(c2ccc(Cl)cc2Cl)C1=O (stereo not given),28,56*,-5,-1,44,32,32*,18*,27*
Cc1ccn2c(Nc3ccccc3C)c(-c3ccncc3)nc2c1,30,41*,0,-4,59*,50*,36*,50*,27*
O=C(Nc1ccc(N2CCCCC2)c(Cl)c1)c1ccc(N2CCOCC2)c([N+](=O)[O-])c1,10,42*,0,-5,48*,37*,34*,40*,25*
Cc1ccc2nc(NC(=O)COC(=O)c3ccco3)sc2c1,13,-7,2,-5,·,·,·,·,·
O=C1CC(N2CCSCC2)C(=O)N1c1ccc(F)cc1 (stereo not given),13,16,·,·,·,·,·,·,·
CC(C)(C)c1ccc(NC(=O)COC(=O)c2ccc(NS(=O)(=O)c3ccc(F)c(F)c3)cc2)cc1,8,5,-4,-9,·,·,·,·,·
Cc1ccccc1-n1c(C)nnc1SCC(=O)N1CCc2ccccc2C1,6,10,0,1,·,·,·,·,·
CCOC(=O)n1c(=O)n(Cc2c(Cl)cccc2Cl)c2ccccc21,-10,-14,5,9,·,·,·,·,·
Cc1noc(-c2ccc(C(F)(F)F)cc2)c1NC(=O)Nc1ccc(Cl)cc1,12,63*,·,·,53*,31,53*,25*,37*
CC(=O)NC12CC3CC(C1)CC(C(=O)OCC(=O)Nc1ncc(Cl)c(C)c1Cl)(C3)C2,8,45*,1,-1,3,-1,-5,3,-5
COC(=O)COc1ccc(S(=O)(=O)NCCC2=CCCCC2)cc1Cl,20,56*,5,1,57*,31,52*,39*,49*
CCOC(=O)C1=C(C)C2C3C(=O)N(c4cc(C)ccc4C)C(=O)C3C1(C)C1C(=O)N(c3cc(C)ccc3C)C(=O)C21 (stereo not given),8,44*,-3,0,17,9,16,8,10
CCN(CC)C1=C(Cl)C(=O)C(Cl)C12OCCO2 (stereo not given),12,12,·,·,·,·,·,·,·
SMILES,NPY-Y2 PAM-ag,NPY1 pot ag,NPY-Y2 antag,NPY-Y1 antag,NPY-Y1 confirm,NPY-Y2 counter,NPY-Y1 agonist,NPY-Y2 ag,CNGC inh 2
Nc1cccc(S(=O)(=O)Nc2ccccc2)c1,5,7,·,2,·,·,·,·,·
Clc1ccc(-c2cc(CSc3ccccc3)on2)cc1,-3,-43,15,8,·,·,·,·,·
O=C(Cc1ccc(Cl)cc1)Nc1ncc([N+](=O)[O-])s1,11,36*,·,-3,8,14,14,11*,6
CCc1cccc2c(/C=N/NC(=O)c3cccc(S(=O)(=O)Nc4ccccc4Cl)c3)c[nH]c12,-2,46*,-2,-9,33,27,31*,19*,26*
COCCN=c1scc(-c2cccs2)n1/N=C/c1ccc(O)c(O)c1O,32,54*,0,-3,32,20,29*,9,20
COC(=O)CSc1ccc(S(=O)(=O)N2CCCCCC2)cc1[N+](=O)[O-],0,60*,·,-12,121*,100*,108*,104*,99*
Cc1cc(C)c2c(-n3cccc3)c(C(=O)NNS(=O)(=O)c3ccc(Cl)cc3)sc2n1,-15,-3,3,3,·,·,·,·,·
COc1cc(OC)c(OC)cc1CN1CCCC(C(=O)c2sccc2C)C1 (stereo not given),-32,12,·,·,·,·,·,·,·
COc1ccc(-c2nc(CN3CCCC(C(=O)NC4CCCC4)C3)c(C)o2)cc1 (stereo not given),-12,59*,2,0,-5,-1,-3,8,-1
O=C(Cc1cccc(C(F)(F)F)c1)Nc1ccccc1,9,-13,·,2,·,·,·,·,·
O=C(COC(=O)c1ccc(NS(=O)(=O)c2cccs2)cc1O)Nc1nc2ccccc2s1,22,43*,·,-3,35,24,38*,25*,22*
CCN(CC)CCN1C(=O)C(=O)/C(=C(/O)c2ccc(OC(C)C)cc2)C1c1cccs1 (stereo not given),-16,2,·,·,·,·,·,·,·
O=c1c2ccccc2nnn1CSc1ccc2ccccc2n1,-3,-1,4,1,·,·,·,·,·
